{"data": "Assay results of several laboratories", "observed": "cell growth or viability", "note": "Each line is one published result; the experiments were not run side by side."}
{"SMILES": "CONC(=O)c1cccc2c1cc(C)n2-c1nc2c(c(NCc3ccccc3)n1)CCCN2", "cell line": "ARP-1", "time": "72 h", "IC50": "2.1 µM"}
{"SMILES": "O=C(CSc1nc2ccccc2s1)N/N=C/c1ccc(OCC(=O)Nc2ccc(Br)cc2)cc1", "cell line": "Z-138", "technique": "MTS", "time": "72 h", "IC50": "> 100 µM"}
{"SMILES": "CC(C)c1cccc(C(C)C)c1N=C1C(=O)Nc2ccccc21", "cell line": "B16", "technique": "MTT", "time": "48 h", "IC50": "6.88 µM"}
{"SMILES": "Cc1nc(Nc2ncc(C(=O)Nc3c(C)cccc3Cl)s2)cc(N2CC[C@H](O)C2)n1", "cell line": "Granta-519", "technique": "ATP luminescence", "time": "72 h", "IC50": "> 10 µM"}
{"SMILES": "CN1CCC(NC2CCc3[nH]c4c(C(N)=O)ccc(-c5ccccc5Cl)c4c3C2)CC1 (stereo not drawn)", "cell line": "BXPC-3", "time": "96 h", "IC50": "0.0347 µM"}
{"SMILES": "Cc1ccc(CN2C(=O)C(=Nc3cccc(Cl)c3)c3ccccc32)cc1", "cell line": "B16", "technique": "MTT", "time": "48 h", "IC50": "1.49 µM"}
{"SMILES": "O=C(CSc1nc2ccccc2s1)N/N=C/c1ccc(OCC(=O)Nc2ccc([N+](=O)[O-])cc2)cc1", "cell line": "Z-138", "technique": "MTS", "time": "72 h", "IC50": "3.75 µM"}
{"SMILES": "Cc1cc2c(C(N)=O)cccc2n1-c1nc2c(c(NCc3ccccc3)n1)CCCN2", "cell line": "BXPC-3", "time": "72 h", "IC50": "0.8 µM"}
{"SMILES": "O=C1C(=Nc2ccccc2I)c2ccccc2N1Cc1ccc(Br)cc1", "cell line": "B16", "technique": "MTT", "time": "48 h", "IC50": "15.2 µM"}
{"SMILES": "Clc1ccc(-c2cc(CNc3cccc4cccnc34)on2)c(Cl)c1", "cell line": "Z-138", "technique": "MTS", "time": "72 h", "IC50": "27.9 µM"}
{"SMILES": "O=C1Nc2ccccc2C1=Nc1ccccc1I", "cell line": "B16", "technique": "MTT", "time": "48 h", "IC50": "7.38 µM"}
{"SMILES": "c1ccc(-c2cc(CNc3cccc4cccnc34)on2)nc1", "cell line": "Z-138", "technique": "MTS", "time": "72 h", "IC50": "28.2 µM"}
{"SMILES": "O=c1[nH]cc(F)c(=O)[nH]1", "cell line": "DLD-1", "technique": "MTT", "time": "72 h", "IC50": "2.68 µM"}
{"SMILES": "N/C(=N\\O)c1ccc(-c2cc(CNc3cccc4cccnc34)on2)cc1", "cell line": "Z-138", "technique": "MTS", "time": "72 h", "IC50": "2.1 µM"}
{"SMILES": "CCc1ccc(N=C2C(=O)Nc3ccccc32)cc1", "cell line": "B16", "technique": "MTT", "time": "48 h", "IC50": "37.3 µM"}
{"SMILES": "FC(F)(F)c1cc(OCc2cc(-c3ccc(Cl)cc3Cl)no2)c2ccccc2n1", "cell line": "Z-138", "technique": "MTS", "time": "72 h", "IC50": "> 100 µM"}
{"SMILES": "O=C(CSc1nc2ccccc2s1)N/N=C/c1ccc(OCC(=O)Nc2cccc(Cl)c2)cc1", "cell line": "Z-138", "technique": "MTS", "time": "72 h", "IC50": "> 100 µM"}
{"SMILES": "FC(F)(F)c1ccc(-c2cc(COc3cc(C(F)(F)F)nc4ccccc34)on2)cc1", "cell line": "Z-138", "technique": "MTS", "time": "72 h", "IC50": "> 100 µM"}
{"SMILES": "Cc1cc2c(C(=O)O)cccc2n1-c1nc2c(c(NCc3ccccc3)n1)CCCN2", "cell line": "BXPC-3", "time": "72 h", "IC50": "0.7 µM"}
{"SMILES": "O=c1cc(OCc2cc(-c3ccc(C(F)(F)F)cc3)no2)c2ccccc2o1", "cell line": "Z-138", "technique": "MTS", "time": "72 h", "IC50": "> 100 µM"}
{"SMILES": "O=C1C(=Nc2ccccc2I)c2ccccc2N1Cc1cccc(Cl)c1", "cell line": "B16", "technique": "MTT", "time": "48 h", "IC50": "5.86 µM"}
